{"source": "ChEMBL document CHEMBL2040727", "about": "“Substituted thiazoles VI. Synthesis and antitumor activity of new 2-acetamido- and 2 or 3-propanamido-thiazole analogs” (2012)", "data": [{"system": "SK-MEL-5", "test": "Growth inhibition of human SK-MEL-5 cells at 10 uM after 48 hrs by coulter counter analysis", "type": "functional", "settings": "SK-MEL-5, 48 h, read-out: GI", "outline": "(§1)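 Single-dose NCI 60-line panel screen of test compounds. Cells grown in RPMI 1640 with 10% FBS. Compounds dissolved in DMSO, then diluted in phosphate buffer saline (final DMSO below 1%). Wells run in duplicate at 6 × 10⁴ cells/ml. Controls held PBS and DMSO at matching dilutions. Incubation 48 h at 37 °C under humidified 5% CO2. Cells diluted tenfold in saline and counted by Coulter counter. Percent growth inhibition taken from mean-graph of treated-cell growth.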", "units": {"inhibition of growth at 10 µM": "%"}, "values": [{"molecule": "CCOC(=O)c1sc(NC(=O)C(C)N2CCN(C)CC2)nc1C", "note": "(stereo not drawn)", "inhibition of growth at 10 µM": "< 10"}]}, {"system": "MCF7", "test": "Growth inhibition of human MCF7 cells at 10 uM after 48 hrs by coulter counter analysis", "type": "functional", "settings": "MCF7, 48 h, read-out: GI", "outline": "as §1", "units": {"inhibition of growth at 10 µM": "%"}, "values": [{"molecule": "CCOC(=O)c1sc(NC(=O)C(C)N2CCN(C)CC2)nc1C", "note": "(stereo not drawn)", "inhibition of growth at 10 µM": "< 10"}]}, {"system": "UACC-62", "test": "Growth inhibition of human UACC62 cells at 10 uM after 48 hrs by coulter counter analysis", "type": "functional", "settings": "UACC-62, 48 h, read-out: GI", "outline": "(§2)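 Single-dose screen in the NCI 60 cell line panel. Cells grown in RPMI 1640 with 10% FBS. Compounds dissolved in DMSO and diluted in phosphate buffered saline, final DMSO under 1%. Duplicate wells seeded from culture at 6 × 10⁴ cells/ml. Incubated 48 h at 37 °C, humidified, 5% CO2. Cells diluted tenfold in saline and Coulter-counted. Percent growth inhibition computed against PBS/DMSO controls.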", "units": {"inhibition of growth at 10 µM": "%"}, "values": [{"molecule": "CCOC(=O)c1sc(NC(=O)C(C)N2CCN(C)CC2)nc1C", "note": "(stereo not drawn)", "inhibition of growth at 10 µM": "< 10"}]}, {"system": "HCT-15", "test": "Growth inhibition of human HCT15 cells at 10 uM after 48 hrs by coulter counter analysis", "type": "functional", "settings": "HCT-15, 48 h, read-out: GI", "outline": "as §1", "units": {"inhibition of growth at 10 µM": "%"}, "values": [{"molecule": "CCOC(=O)c1sc(NC(=O)C(C)N2CCN(C)CC2)nc1C", "note": "(stereo not drawn)", "inhibition of growth at 10 µM": "< 10"}]}, {"system": "UO-31", "test": "Growth inhibition of human UO31 cells at 10 uM after 48 hrs by coulter counter analysis", "type": "functional", "settings": "UO-31, 48 h, read-out: GI", "outline": "as §2", "units": {"inhibition of growth at 10 µM": "%"}, "values": [{"molecule": "CCOC(=O)c1sc(NC(=O)C(C)N2CCN(C)CC2)nc1C", "note": "(stereo not drawn)", "inhibition of growth at 10 µM": 13.1}]}, {"system": "SF-268", "test": "Growth inhibition of human SF268 cells at 10 uM after 48 hrs by coulter counter analysis", "type": "functional", "settings": "SF-268, 48 h, read-out: GI", "outline": "as §1", "units": {"inhibition of growth at 10 µM": "%"}, "values": [{"molecule": "CCOC(=O)c1sc(NC(=O)C(C)N2CCN(C)CC2)nc1C", "note": "(stereo not drawn)", "inhibition of growth at 10 µM": "< 10"}]}, {"system": "SK-MEL-2", "test": "Growth inhibition of human SK-MEL-2 cells at 10 uM after 48 hrs by coulter counter analysis", "type": "functional", "settings": "SK-MEL-2, 48 h, read-out: GI", "outline": "as §1", "units": {"inhibition of growth at 10 µM": "%"}, "values": [{"molecule": "CCOC(=O)c1sc(NC(=O)C(C)N2CCN(C)CC2)nc1C", "note": "(stereo not drawn)", "inhibition of growth at 10 µM": "< 10"}]}, {"system": "KM12", "test": "Growth inhibition of human KM12 cells at 10 uM after 48 hrs by coulter counter analysis", "type": "functional", "settings": "KM12, 48 h, read-out: GI", "outline": "as §1", "units": {"inhibition of growth at 10 µM": "%"}, "values": [{"molecule": "CCOC(=O)c1sc(NC(=O)C(C)N2CCN(C)CC2)nc1C", "note": "(stereo not drawn)", "inhibition of growth at 10 µM": "< 10"}]}, {"system": "HCC 2998", "test": "Growth inhibition of human HCC2998 cells at 10 uM after 48 hrs by coulter counter analysis", "type": "functional", "settings": "HCC 2998, 48 h, read-out: GI", "outline": "as §1", "units": {"inhibition of growth at 10 µM": "%"}, "values": [{"molecule": "CCOC(=O)c1sc(NC(=O)C(C)N2CCN(C)CC2)nc1C", "note": "(stereo not drawn)", "inhibition of growth at 10 µM": "< 10"}]}, {"system": "Malme-3M", "test": "Growth inhibition of human MALME-3M cells at 10 uM after 48 hrs by coulter counter analysis", "type": "functional", "settings": "read-out: GI", "outline": "as §1", "units": {"inhibition of growth at 10 µM": "%"}, "values": [{"molecule": "CCOC(=O)c1sc(NC(=O)C(C)N2CCN(C)CC2)nc1C", "note": "(stereo not drawn)", "inhibition of growth at 10 µM": "< 10"}]}, {"system": "SF-539", "test": "Growth inhibition of human SF539 cells at 10 uM after 48 hrs by coulter counter analysis", "type": "functional", "settings": "SF-539, 48 h, read-out: GI", "outline": "as §1", "units": {"inhibition of growth at 10 µM": "%"}, "values": [{"molecule": "CCOC(=O)c1sc(NC(=O)C(C)N2CCN(C)CC2)nc1C", "note": "(stereo not drawn)", "inhibition of growth at 10 µM": "< 10"}]}, {"system": "SR", "test": "Growth inhibition of human SR cells at 10 uM after 48 hrs by coulter counter analysis", "type": "functional", "settings": "read-out: GI", "outline": "as §2", "units": {"inhibition of growth at 10 µM": "%"}, "values": [{"molecule": "CCOC(=O)c1sc(NC(=O)C(C)N2CCN(C)CC2)nc1C", "note": "(stereo not drawn)", "inhibition of growth at 10 µM": "< 10"}]}, {"system": "OVCAR-3", "test": "Growth inhibition of human OVCAR3 cells at 10 uM after 48 hrs by coulter counter analysis", "type": "functional", "settings": "OVCAR-3, 48 h, read-out: GI", "outline": "as §1", "units": {"inhibition of growth at 10 µM": "%"}, "values": [{"molecule": "CCOC(=O)c1sc(NC(=O)C(C)N2CCN(C)CC2)nc1C", "note": "(stereo not drawn)", "inhibition of growth at 10 µM": "< 10"}]}, {"system": "NCI-H522", "test": "Growth inhibition of human NCI-H522 cells at 10 uM after 48 hrs by coulter counter analysis", "type": "functional", "settings": "NCI-H522, 48 h, read-out: GI", "outline": "as §1", "units": {"inhibition of growth at 10 µM": "%"}, "values": [{"molecule": "CCOC(=O)c1sc(NC(=O)C(C)N2CCN(C)CC2)nc1C", "note": "(stereo not drawn)", "inhibition of growth at 10 µM": "< 10"}]}, {"system": "OVCAR-8", "test": "Growth inhibition of human OVCAR8 cells at 10 uM after 48 hrs by coulter counter analysis", "type": "functional", "settings": "OVCAR-8, 48 h, read-out: GI", "outline": "as §1", "units": {"inhibition of growth at 10 µM": "%"}, "values": [{"molecule": "CCOC(=O)c1sc(NC(=O)C(C)N2CCN(C)CC2)nc1C", "note": "(stereo not drawn)", "inhibition of growth at 10 µM": "< 10"}]}, {"system": "OVCAR-5", "test": "Growth inhibition of human OVCAR5 cells at 10 uM after 48 hrs by coulter counter analysis", "type": "functional", "settings": "OVCAR-5, 48 h, read-out: GI", "outline": "as §1", "units": {"inhibition of growth at 10 µM": "%"}, "values": [{"molecule": "CCOC(=O)c1sc(NC(=O)C(C)N2CCN(C)CC2)nc1C", "note": "(stereo not drawn)", "inhibition of growth at 10 µM": "< 10"}]}, {"system": "ACHN", "test": "Growth inhibition of human ACHN cells at 10 uM after 48 hrs by coulter counter analysis", "type": "functional", "settings": "read-out: GI", "outline": "as §1", "units": {"inhibition of growth at 10 µM": "%"}, "values": [{"molecule": "CCOC(=O)c1sc(NC(=O)C(C)N2CCN(C)CC2)nc1C", "note": "(stereo not drawn)", "inhibition of growth at 10 µM": "< 10"}]}, {"system": "COLO 205", "test": "Growth inhibition of human COLO205 cells at 10 uM after 48 hrs by coulter counter analysis", "type": "functional", "settings": "COLO 205, 48 h, read-out: GI", "outline": "as §1", "units": {"inhibition of growth at 10 µM": "%"}, "values": [{"molecule": "CCOC(=O)c1sc(NC(=O)C(C)N2CCN(C)CC2)nc1C", "note": "(stereo not drawn)", "inhibition of growth at 10 µM": "< 10"}]}]}
